From ChEMBL document CHEMBL3351672, “Saccharin derivatives as inhibitors of interferon-mediated inflammation” (J Med Chem, 2014)
Activity calls are given as the source filed them. No cut-off for these calls is given here.

Assays:
RAW264.7 [1] = assay: Antiinflammatory activity in mouse RAW264.7 cells assessed as inhibition of LPS-induced nitric oxide production; type: functional, cell-based
How it was run: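 RAW 264.7 cells stimulated with 20 ng/mL LPS plus a range of compound concentrations; nitric oxide output measured. Data normalized so LPS + solvent = 100% and untreated cells = 0% activation; IC50 fitted from dose–response, points averaged over nine replicates (SD).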

RAW264.7 [2] = assay: Cytotoxicity against mouse RAW264.7 cells assessed as cell viability by WST1 assay; type: cell-based; settings: read-out: LC50 (the source's name) (converted)
How it was run: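 RAW 264.7 mouse macrophages were stimulated with 20 ng/mL LPS and given a range of compound concentrations, alongside the nitric oxide inhibition assay. Cell viability was measured at each tested concentration. LC50 was taken as the concentration giving 50% cell viability.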

RAW264.7 [3] = assay: Inhibition of IFNgamma-induced iNOS mRNA expression in mouse RAW264.7 cells at 1 to 50 uM after 16 hrs by RT-PCR analysis; type: functional
[4] = target: T1, Nuclear factor NF-kappa-B complex (Homo sapiens) (UniProt Q00653+P19838+Q04206); assay: Inhibition of LPS-induced NFkappaB activation in human HEK293T cells at 0.5 to 1 uM after 18 to 24 hrs by secreted embryonic alkaline phosphatase reporter gene assay; type: cell-based; settings: HEK-293T
How it was run: (§1)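 NF-κB activation monitored by secreted embryonic alkaline phosphatase reporter in HEK 293T cells stimulated via TLR4 or TLR3; compound tested at concentrations […].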

RAW264.7 [5] = assay: Antiinflammatory activity in mouse RAW264.7 cells assessed as inhibition of pam2CSK4-induced nitric oxide production; type: functional, cell-based
How it was run: (§2)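 RAW 264.7 cells stimulated with Pam2CSK4 (TLR2/6 ligand) or Poly I:C (TLR3 ligand) with varying compound concentrations; NO production read out. Normalized to agonist + solvent (100%) versus untreated (0%); IC50 from dose–response curves, nine replicates averaged, SD shown.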

RAW264.7 [6] = assay: Cytotoxicity against mouse RAW264.7 cells assessed as cell viability up to 100 uM by WST1 assay; type: cell-based
How it was run: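 Cell viability assay run on the compound-treated RAW 264.7 cultures at each tested concentration; LC50 taken as concentration giving 50% viability.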

RAW264.7 [7] = assay: Antiinflammatory activity in mouse RAW264.7 cells assessed as inhibition of poly I:C-induced nitric oxide production; type: functional, cell-based; how it was run: as §2
RAW264.7 [8] = assay: Inhibition of LPS-induced iNOS mRNA expression in mouse RAW264.7 cells after 20 hrs by RT-PCR analysis; type: functional, cell-based
How it was run: (§3)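 RAW 264.7 cells incubated 20 h with 20 ng/mL LPS and varying compound concentrations; iNOS mRNA quantified by real-time PCR, ligand-induced cells set to fold change 1. Three biological replicates, each in technical duplicate; SD reported.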

RAW264.7 [9] = assay: Inhibition of LPS-induced iNOS protein expression in mouse RAW264.7 cells after 20 hrs by Western blot analysis; type: functional, cell-based
How it was run: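 RAW 264.7 cells treated with LPS and varying compound concentrations; iNOS protein detected by Western blot using a pan-NOS antibody.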

[10] = target: T1, Nuclear factor NF-kappa-B complex (Homo sapiens); assay: Inhibition of poly I:C-induced NFkappaB activation in human HEK293T cells at 0.5 to 1 uM after 18 to 24 hrs by secreted embryonic alkaline phosphatase reporter gene assay; type: cell-based; settings: HEK-293T; how it was run: as §1
[11] = target: T1, Nuclear factor NF-kappa-B complex (Homo sapiens); assay: Inhibition of TNFalpha-induced NFkappaB activation in human HEK293T cells at 0.5 to 1 uM after 18 to 24 hrs by secreted embryonic alkaline phosphatase reporter gene assay; type: cell-based; settings: HEK-293T
RAW264.7 [12] = assay: Inhibition of TNFalpha production in mouse RAW264.7 cells at 0.5 to 1 uM by ELISA; type: functional, cell-based
How it was run: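 TNF-α cytokine levels from compound-treated RAW 264.7 cells measured by commercial ELISA.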

[13] = Inhibition of JAK/STAT signaling pathway in LPS-induced mouse RAW264.7 cells assessed as inhibition of IFNgamma-induced nitric oxide production; type: cell-based
How it was run: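 JAK/STAT1 signalling activated in RAW 264.7 cells with 5 ng/mL IFN-γ alongside varying compound concentrations; NO production measured. Values normalized with ligand + solvent as 100% and untreated cells as 0%; IC50 derived from dose–response.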

[14] = Inhibition of JAK/STAT signaling pathway in LPS-induced mouse RAW264.7 cells assessed as change in NOS2 mRNA expression by RT-PCR analysis relative to control; type: cell-based
[15] = Inhibition of JAK/STAT signaling pathway in LPS-induced mouse RAW264.7 cells assessed as change in Cebpb mRNA expression by RT-PCR analysis relative to control; type: cell-based
[16] = Inhibition of JAK/STAT signaling pathway in LPS-induced mouse RAW264.7 cells assessed as change in Gtp1 mRNA expression by RT-PCR analysis relative to control; type: cell-based
RAW264.7 [17] = assay: Inhibition of LPS-induced iNOS mRNA expression in mouse RAW264.7 cells at 10 to 100 uM after 20 hrs by RT-PCR analysis; type: functional; how it was run: as §3
[18] = system: RAW 264.7 cells (Mus musculus); assay: Antiinflammatory activity in mouse RAW264.7 cells assessed as inhibition of LPS-induced nitric oxide production

T1 sequence (P19838 whole entry, looked up): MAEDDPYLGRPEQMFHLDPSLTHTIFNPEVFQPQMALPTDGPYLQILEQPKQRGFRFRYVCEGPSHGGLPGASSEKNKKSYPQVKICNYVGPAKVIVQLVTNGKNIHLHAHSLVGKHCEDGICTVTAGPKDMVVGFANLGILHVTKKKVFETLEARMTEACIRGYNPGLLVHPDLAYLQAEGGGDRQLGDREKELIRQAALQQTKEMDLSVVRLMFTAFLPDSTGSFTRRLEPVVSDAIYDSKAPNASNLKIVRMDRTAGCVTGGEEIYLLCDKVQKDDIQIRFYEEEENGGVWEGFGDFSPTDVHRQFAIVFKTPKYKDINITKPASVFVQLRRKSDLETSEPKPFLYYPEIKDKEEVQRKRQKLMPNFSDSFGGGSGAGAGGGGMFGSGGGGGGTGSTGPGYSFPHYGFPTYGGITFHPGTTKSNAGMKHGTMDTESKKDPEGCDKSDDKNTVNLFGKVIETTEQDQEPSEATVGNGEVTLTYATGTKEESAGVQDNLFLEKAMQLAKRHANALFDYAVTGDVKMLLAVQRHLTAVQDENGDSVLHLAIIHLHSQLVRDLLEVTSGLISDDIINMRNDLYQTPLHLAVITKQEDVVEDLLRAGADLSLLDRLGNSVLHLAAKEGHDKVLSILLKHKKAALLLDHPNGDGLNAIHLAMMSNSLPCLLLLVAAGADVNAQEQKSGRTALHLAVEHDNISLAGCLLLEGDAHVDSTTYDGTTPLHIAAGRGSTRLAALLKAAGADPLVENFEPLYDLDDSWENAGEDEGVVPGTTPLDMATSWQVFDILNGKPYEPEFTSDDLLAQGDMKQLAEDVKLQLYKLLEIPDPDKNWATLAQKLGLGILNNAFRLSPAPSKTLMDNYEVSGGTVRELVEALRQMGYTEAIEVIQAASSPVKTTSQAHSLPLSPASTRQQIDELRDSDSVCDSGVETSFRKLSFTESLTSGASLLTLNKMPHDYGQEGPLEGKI
T1 sequence (Q00653 whole entry, looked up): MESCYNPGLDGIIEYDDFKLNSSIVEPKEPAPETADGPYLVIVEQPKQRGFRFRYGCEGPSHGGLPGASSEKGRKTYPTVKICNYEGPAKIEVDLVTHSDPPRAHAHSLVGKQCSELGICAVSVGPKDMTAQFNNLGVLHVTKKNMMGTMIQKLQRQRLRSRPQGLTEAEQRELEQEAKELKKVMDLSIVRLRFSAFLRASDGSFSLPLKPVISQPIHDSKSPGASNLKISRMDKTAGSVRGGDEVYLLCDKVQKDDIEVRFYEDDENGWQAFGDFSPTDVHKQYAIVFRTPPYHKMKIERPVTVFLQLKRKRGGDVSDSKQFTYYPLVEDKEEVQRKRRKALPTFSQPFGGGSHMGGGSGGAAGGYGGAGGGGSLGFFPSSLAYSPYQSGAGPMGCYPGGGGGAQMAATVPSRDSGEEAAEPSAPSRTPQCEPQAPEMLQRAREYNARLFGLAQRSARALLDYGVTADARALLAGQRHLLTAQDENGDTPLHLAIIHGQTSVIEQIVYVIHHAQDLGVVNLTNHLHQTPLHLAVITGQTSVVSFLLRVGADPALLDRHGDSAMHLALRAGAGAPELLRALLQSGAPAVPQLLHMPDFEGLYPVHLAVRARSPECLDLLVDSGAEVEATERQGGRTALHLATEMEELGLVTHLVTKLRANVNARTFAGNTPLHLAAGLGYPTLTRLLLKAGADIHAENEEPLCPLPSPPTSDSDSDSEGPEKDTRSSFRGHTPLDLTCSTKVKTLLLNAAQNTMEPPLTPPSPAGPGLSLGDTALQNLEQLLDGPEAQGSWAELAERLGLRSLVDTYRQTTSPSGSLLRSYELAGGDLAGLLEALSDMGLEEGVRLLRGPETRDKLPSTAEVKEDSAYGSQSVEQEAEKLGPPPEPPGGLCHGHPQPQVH
T1 sequence (Q04206 whole entry, looked up): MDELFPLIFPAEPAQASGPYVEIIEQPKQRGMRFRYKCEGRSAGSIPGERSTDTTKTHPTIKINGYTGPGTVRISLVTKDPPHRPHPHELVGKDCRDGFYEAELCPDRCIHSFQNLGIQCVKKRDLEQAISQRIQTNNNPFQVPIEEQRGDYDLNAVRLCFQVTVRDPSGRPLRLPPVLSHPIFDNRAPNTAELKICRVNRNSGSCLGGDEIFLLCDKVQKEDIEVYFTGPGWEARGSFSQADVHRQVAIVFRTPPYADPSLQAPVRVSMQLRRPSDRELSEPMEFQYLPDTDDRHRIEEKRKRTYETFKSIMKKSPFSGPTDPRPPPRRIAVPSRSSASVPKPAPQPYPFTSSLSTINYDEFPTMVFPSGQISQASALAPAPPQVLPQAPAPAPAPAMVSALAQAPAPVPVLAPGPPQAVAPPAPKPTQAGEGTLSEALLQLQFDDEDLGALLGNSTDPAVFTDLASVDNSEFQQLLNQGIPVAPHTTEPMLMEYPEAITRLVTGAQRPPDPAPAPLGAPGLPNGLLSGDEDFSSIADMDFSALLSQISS

| SMILES | IC50 (RAW264.7 [1]) [µM] | CC50 (RAW264.7 [2]) [µM] | also measured |
| --- | --- | --- | --- |
| CC(C)(C)OC(=O)N(Cc1ccco1)C(=O)c1ccc(Cn2sc3ccccc3c2=O)cc1 | 68 | > 100 | inhibition (INH) (RAW264.7 [3]): 50% |
| CC(C)(C)OC(=O)N(CCc1ccco1)C(=O)c1ccc(CN2C(=O)c3ccccc3S2(=O)=O)cc1 | 48.6 | > 100 | – |
| COC(=O)N(Cc1ccco1)C(=O)c1ccc(CN2C(=O)c3ccccc3S2(=O)=O)cc1 | 76 | > 100 | – |
| O=C(NCc1ccco1)c1ccc(CN2C(=O)c3ccccc3C2=O)cc1 | 56 | > 100 | – |
| O=C(c1ccc(CN2Cc3ccccc3S2(=O)=O)cc1)N1CCCCC1 | 44.3 | > 100 | – |
| O=C(NCc1ccco1)c1ccc(CN2Cc3ccccc3S2(=O)=O)cc1 | 68.4 | > 100 | – |
| CC(C)(C)OC(=O)N(Cc1ccco1)C(=O)c1ccc(CN2Cc3ccccc3C2=O)cc1 | 51.8 | 95.2 | – |
| NC(=O)c1ccc(CN2C(=O)c3ccccc3S2(=O)=O)cc1 | 50.6 | > 100 | inhibition (INH) (RAW264.7 [3]): 50% |
| O=C(c1ccc(CN2C(=O)c3ccccc3C2=O)cc1)N1CCCCC1 | > 100 | > 100 | – |
| CC(C)(C)OC(=O)N(Cc1ccco1)C(=O)c1ccc(CN2C(=O)c3ccccc3C2=O)cc1 | 3.45 | > 100 | – |
| O=C(c1ccc(CN2C(=O)c3ccccc3S2(=O)=O)cc1)N1CCCCC1 | 50.6 | 69.2 | – |
| CC(C)(C)OC(=O)NC(=O)c1ccc(CN2C(=O)c3ccccc3S2(=O)=O)cc1 | 64.7 | > 100 | – |
| CC(C)(C)OC(=O)c1ccc(CN2C(=O)c3ccccc3S2(=O)=O)cc1 | 10.6 | > 100 | – |
| O=C(NCc1ccco1)c1ccc(Cn2oc3ccccc3c2=O)cc1 | 49.3 | > 100 | – |
| CC1=C(c2ccc3ccccc3c2)S(=O)(=O)N(Cc2ccc(C(=O)N3CCCCC3)cc2)C1=O | 9.61 | 47.9 | – |
| O=C(c1ccc(Cn2c(=O)c3ccccc3[s+]2[O-])cc1)N1CCCCC1 (centres undefined) | 49 | > 100 | – |
| CC(C)(C)OC(=O)N(Cc1ccco1)C(=O)c1ccc(CN2C(=O)c3ccccc3S2(=O)=O)cc1 | 2.61 | > 100 | inhibition [4]: inactive; inhibition (RAW264.7 [1]): Dose-dependent effect; IC50 (RAW264.7 [5]): 1.69 µM; inhibition (RAW264.7 [5]): Dose-dependent effect; Activity (RAW264.7 [6]): Non-toxic; IC50 (RAW264.7 [7]): 10.9 µM; inhibition (RAW264.7 [7]): Dose-dependent effect; inhibition (RAW264.7 [8]): Dose-dependent effect; inhibition (RAW264.7 [9]): Dose-dependent effect; inhibition (INH) (RAW264.7 [3]): >70%; inhibition [10]: inactive; inhibition [11]: inactive; inhibition (RAW264.7 [12]): inactive; IC50 [13]: 7.88 µM; inhibition [13]: Dose-dependent effect; Activity [14]: Active; Activity [15]: Active; Activity [16]: Active; inhibition (INH) (RAW264.7 [17]): <=67%; IC50 [18]: 9.61 µM |
| O=C(NCc1ccco1)c1ccc(Cn2c(=O)c3ccccc3[s+]2[O-])cc1 (centres undefined) | 23.3 | > 100 | – |

| SMILES | IC50 (RAW264.7 [1]) [µM] | CC50 (RAW264.7 [2]) [µM] | also measured |
| --- | --- | --- | --- |
| CC1=C(c2ccc(C)c(C)c2)S(=O)(=O)N(Cc2ccc(C(=O)N3CCCCC3)cc2)C1=O | 16.5 | > 100 | – |
| CNC(=O)c1ccc(CN2C(=O)c3ccccc3S2(=O)=O)cc1 | 37.7 | > 100 | – |
| O=C(c1ccc(CN2Cc3ccccc3C2=O)cc1)N1CCCCC1 | 21.9 | > 100 | – |
| CC(C)(C)OC(=O)N(Cc1ccco1)C(=O)c1ccc(Cn2oc3ccccc3c2=O)cc1 | 6.69 | > 100 | – |
| CC(=O)N(Cc1ccco1)C(=O)c1ccc(CN2C(=O)c3ccccc3S2(=O)=O)cc1 | 42.6 | > 100 | – |
| O=C(O)c1ccc(CN2C(=O)c3ccccc3S2(=O)=O)cc1 | 74.7 | > 100 | – |
| O=C(NCc1ccco1)c1ccc(CN2C(=O)c3ccccc3S2(=O)=O)cc1 | 24.3 | > 100 | – |
| O=C(NCc1ccco1)c1ccc(Cn2sc3ccccc3c2=O)cc1 | 19.8 | > 100 | – |
| O=C(NCc1ccco1)c1ccc(CN2Cc3ccccc3C2=O)cc1 | 49.7 | > 100 | – |
| CC(C)(C)OC(=O)N(C(=O)OC(C)(C)C)C(=O)c1ccc(CN2C(=O)c3ccccc3S2(=O)=O)cc1 | 33.4 | > 100 | – |
| CN(C(=O)OC(C)(C)C)C(=O)c1ccc(CN2C(=O)c3ccccc3S2(=O)=O)cc1 | 42 | > 100 | – |
| CC(C)(C)OC(=O)N(Cc1ccco1)C(=O)c1ccc(CN2Cc3ccccc3S2(=O)=O)cc1 | 10.6 | > 100 | – |
| CN(Cc1ccco1)C(=O)c1ccc(CN2C(=O)c3ccccc3S2(=O)=O)cc1 | 79.6 | > 100 | – |
| O=C(NCCc1ccco1)c1ccc(CN2C(=O)c3ccccc3S2(=O)=O)cc1 | 76.6 | > 100 | – |
| O=C(c1ccc(Cn2sc3ccccc3c2=O)cc1)N1CCCCC1 | 5.38 | 70.3 | – |
| CC1=C(c2cc[n+]([O-])cc2)S(=O)(=O)N(Cc2ccc(C(=O)N3CCCCC3)cc2)C1=O | 79.4 | > 100 | – |
| CC(C)(C)OC(=O)N(Cc1ccco1)C(=O)c1ccc(Cn2c(=O)c3ccccc3[s+]2[O-])cc1 (centres undefined) | 68 | 87.3 | – |
| O=C(c1ccc(Cn2oc3ccccc3c2=O)cc1)N1CCCCC1 | 16.8 | 66.2 | – |
